Experimental data of several laboratories.
Target: Calcium/calmodulin-dependent protein kinase type 1D (CAMK1D, Homo sapiens, UniProt Q8IU85)

COc1cc(Cl)c(C(=O)N[C@@H](CN[C@H]2CC[C@@H](N)CC2)Cc2ccc(C#N)cc2)cc1-c1ccc(CN[C@H](C)c2ccc(C)cc2)o1 — remaining activity (enzyme activity, inhibitor; 1 µM): 88%
CS(=O)(=O)c1cc(C2(NC(=O)c3cncc4c3cnn4-c3ccc(F)cc3)CC2)ccn1 — remaining binding (cell-free assay, competition with immobilised ligand; 1 µM): 90%
CC/C(=N\NC(=O)NCc1cccc(O)c1)c1ccc(O)c(C)c1O — inhibition (enzyme activity, inhibitor; 0.1 µM): -3.5%
Cc1ccc(Nc2nccc(N(C)c3ccc4c(C)n(C)nc4c3)n2)cc1S(N)(=O)=O — inhibition (enzyme activity, inhibitor; 0.3 µM): 18%
C[C@H](c1ccnc(Nc2nc3ccc(-c4cc(N(C)C)ncn4)cc3[nH]2)c1)N1CCN(C(=O)CC(F)(F)F)CC1 — remaining binding (cell-free assay, competition with immobilised ligand; 0.1 µM): 95%
COc1cc2ncnc(Nc3ccc(Oc4ccccc4)c(C)c3C)c2cc1OC — inhibition (enzyme activity, inhibitor; 1 µM): 1%
Cn1c2c(c3ccc(Cl)c(Cl)c31)C(C#N)C1(CCCC1)NC2=O (stereo not drawn) — ΔTm (thermal stability, DSF; 10 µM): 0 °C
Cc1sc(C(=O)NC2COC2)cc1-n1cc(NC(=O)Nc2c(F)cccc2Cl)cn1 — remaining activity (enzyme activity, inhibitor; 10 µM): 105%
CNC(=O)c1cc(Oc2ccc(NC(=O)Nc3ccc(Cl)c(C(F)(F)F)c3)cc2)ccn1 — inhibition (enzyme activity, inhibitor; 10 µM): 22%
CN(C)C(=O)Cn1cc(-c2nc(C3(c4ccc(-c5cnc(N)nc5)cc4)CC3)no2)cn1 — remaining binding (cell-free assay, competition with immobilised ligand; 1 µM): 100%
O=C1NC(=O)c2cc(Nc3ccc(F)cc3)c(Nc3ccc(F)cc3)cc21 — remaining signal (cell-free assay; 0.5 µM): 78.1%
Cc1ccc(NC(=O)c2ccc(C)c(C(F)(F)F)c2)cc1C#Cc1nn(C2CCC(O)CC2)c2ncnc(N)c12 (stereo not drawn) — remaining signal (cell-free assay; 10 µM): 92%
Cn1c2c(Cl)c(Cl)ccc2c2cc[nH]c(=O)c21 — ΔTm (thermal stability, DSF; 10 µM): 1 °C
CC(C)(C)c1nc(-c2cccc(NS(=O)(=O)c3c(F)cccc3F)c2F)c(-c2ccnc(N)n2)s1 — remaining activity (enzyme activity, inhibitor, radiometric; 1 µM): 116%
Cc1cnc(NC2CCOCC2)nc1-n1cnc(C(=O)NC(CN)c2cc(F)cc(Cl)c2)c1 (stereo not drawn) — remaining activity (enzyme activity, inhibitor, radiometric; 1 µM): 84%
COc1cccc2c(NCc3ccccc3)nc(-n3c(N)nc4ccccc43)nc12 — inhibition (target engagement in cells, inhibitor, chemoproteomics; 20 mM): 0%
Nc1ncnc2occ(-c3ccc(NC(=O)Nc4cc(C(F)(F)F)ccc4F)cc3)c12 — remaining signal (cell-free assay, inhibitor; 20 µM): 2.8%
COc1cc2ncnc(Nc3ccc(F)c(Cl)c3)c2cc1OCCCN1CCOCC1 — remaining signal (cell-free assay; 0.5 µM): 88.6%
Cc1c(NC(=O)c2cc(C(N)=O)nc3cc(F)ccc23)c(C(F)(F)F)nn1Cc1ccc(C(C)(C)C)cc1 — remaining binding (cell-free assay, competition with immobilised ligand; 1 µM): 84%
Cn1c2c(c3ccc(Cl)c(Cl)c31)C(C#N)C1(CCNCC1)NC2=O (racemic) — ΔTm (thermal stability, DSF; 10 µM): 1.2 °C
CCCS(=O)(=O)Nc1ccc(F)c(C(=O)c2c[nH]c3ncc(-c4ccc(Cl)cc4)cc23)c1F — inhibition (enzyme activity, inhibitor; 1 µM): < 10%
CNCc1ccccc1-c1csc([C@H](C)Nc2nc(C)nc3cc(OC)c(OC)cc23)c1 — remaining binding (cell-free assay, competition with immobilised ligand; 1 µM): 100%
O=C1c2ccccc2-c2n[nH]c3cccc1c23 — activity vs control (enzyme activity, inhibitor; 0.5 µM): 91.9%
Cn1c2c(c3ccc(Cl)c(Cl)c31)C(C#N)C(C)(C)NC2=O (stereo not drawn) — ΔTm (thermal stability, DSF; 10 µM): -0.6 °C
Cc1c(C(=O)O)cc(-c2ccc(C3CCNCC3)cc2)c2ccc(-c3ccc(C(F)(F)F)cc3)cc12 — remaining binding (cell-free assay, competition with immobilised ligand; 1 µM): 100%
CCC1(CC)NC(=O)c2c(c3ccc(Cl)c(Cl)c3n2C)C1C#N (stereo not drawn) — ΔTm (thermal stability, DSF; 10 µM): -0.2 °C
CC1=C(C#N)C(c2ccc3c(c2)c(NC(=O)c2ccccc2C)nn3C)C(C#N)=C(C)N1 — remaining binding (cell-free assay, competition with immobilised ligand; 1 µM): 93%
CN1CC(Oc2cnc(C#N)cc2-c2ccn3nc(NC(=O)C4CC4)cc3c2)C1 — inhibition (enzyme activity, inhibitor; 1 µM): -2%
O=C(NC[C@@H]1[C@H]2CN(C(=O)OCc3cc(C(F)(F)F)cc(C(F)(F)F)c3)C[C@@H]12)c1ccc2[nH]nnc2c1 — remaining binding (cell-free assay, competition with immobilised ligand; 1 µM): 100%
N#CCCc1ccc2c(c1)-c1[nH]c3ccc([N+](=O)[O-])cc3c1CC(=O)N2 — remaining signal (cell-free assay; 0.5 µM): 91.8%
